Assay outcomes deposited in PubChem by several laboratories.
Only some compounds are listed: those with a hit (about 2.3% of all), similar ones and a draw of the others.
SKKanGAS inh = S. pyogenes SKKanGAS growth inhibitors in kanamycin, primary screen, streptokinase expression inhibitor project, SKKanGAS strain, BacTiter-Glo luminescence. 6 h. inhibition, % at 7.5 µM. 300,000 tested, 1.3% active. AID 1662, 2009;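 active = mean replicate score, as percent of positive control median, at least 50; inconclusive = mean below 50 but one replicate at or above 50; inactive = mean and every replicate below 50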;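 note: strain carries kanamycin resistance gene driven by streptokinase promoter and grows in 40 µg/ml kanamycin; loss of luminescence reflects streptokinase promoter inhibition or plain growth inhibition; 0% = median of DMSO wells and 100% = positive control at its reference dose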
ASAP1 GAP inh = inhibitors of human ASAP1 ArfGAP activity, primary screen, biochemical, fluorescence polarization. Arf-GAP with SH3 domain, ANK repeat and PH domain-containing protein 1 (Homo sapiens), …. ASAP1-stimulated ARF1 GTP hydrolysis, GDP FP detection. inhibition, % at 16.5 µM. 360,000 tested, 0.19% active. AID 624377, 2012; in the data active = inhibition above about 25%;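 note: 0% = vehicle with enzyme and substrate and 100% = no enzyme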
Calb FLC = C. albicans growth inhibition with fluconazole, primary screen, CaCi-2 strain, Alamar Blue fluorescence | C. albicans CaCi-2 (fluconazole-resistant clinical isolate) + fluconazole, 48 h | growth inhibition, % (concentration not given with the values) | 300,000 tested, 0.57% active | AID 1979, 2009;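 active = growth inhibition above about 58% in most replicates, limit read from the data, passing the limit was not always enough; inconclusive = exactly half the replicates above a set limit; inactive = most replicates below a set limit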;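 note: all wells also contain fluconazole at 8 µg/ml as a sub-toxic cotreatment; 0% = median of DMSO wells and 100% = median of geldanamycin control wells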
ARFGAP1 inhibitor = inhibitors of rat ARFGAP1 GAP activity, primary screen, biochemical, fluorescence polarization, GDP tracer | 360,000 tested, 0.26% active | ADP-ribosylation factor GTPase-activating protein 1 (Rattus norvegicus), Q62848 | inhibition, % at 16.5 µM | Arfgap1-stimulated ARF1 GTP hydrolysis, GDP FP detection | AID 651572, 2012;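 active = inhibition above a per-plate limit, mean inhibition of low control wells plus 3 SD, cut at about 25% in these data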;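 note: 0% = DMSO wells with enzyme and 100% = wells lacking Arfgap1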
Target sequence (Q62848 1-136 limits assumed): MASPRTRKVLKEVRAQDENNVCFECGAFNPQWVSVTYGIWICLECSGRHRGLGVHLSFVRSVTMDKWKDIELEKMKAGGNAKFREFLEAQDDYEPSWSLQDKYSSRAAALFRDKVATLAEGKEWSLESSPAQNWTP
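material = rat Arfgap1 catalytic domain, aa 1-136 | also added = human ARF1(Δ1-17)-GTP substrate | compound dosing = one concentration, 16.5 µM, DMSO 1.26% | times = GTP hydrolysis reaction 2 h at 25 °C | measured by = FP, GDP Alexa 633 tracer displaced from anti-GDP antibody, 620/688 nm | evaluation = percent inhibition of Arfgap1-stimulated GTP hydrolysis | replication = single well per compound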
HGIII-sPLA2 inh = human group III sPLA2 inhibitors, primary screen, biochemical, QFRET, BODIPY PC-A2 liposome substrate; Group 3 secretory phospholipase A2 (Homo sapiens), Q9NZ20; QFRET BODIPY PC-A2 liposome hydrolysis, fluorescence; inhibition, % at 12.2 µM; 370,000 tested, 0.56% active; AID 743126, 2013;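 active = inhibition above mean plus 3 SD of compounds lying within the high and low control bounds, cut at about 19% in these data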;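 note: 0% = median of test compound wells and 100% = no enzyme DMSO wells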
An asterisk follows results filed as active; u = inconclusive; x = no result given.

SMILES	SKKanGAS inh	ASAP1 GAP inh	Calb FLC	ARFGAP1 inhibitor	HGIII-sPLA2 inh
CCOC(=O)C1=CCN(S(=O)(=O)c2ccc(F)cc2)C1c1ccc(Cl)cc1 (centres undefined)	x	9	x	3	-6
O=S(=O)(NC(=NCc1ccccc1)c1ccccc1)c1ccc(Br)cc1	52*	-1	8	10	-14
O=C(COC(=O)C1CCC1)Nc1ccccc1Sc1ccccc1	-5	3	19	3	1
N#Cc1ccc(OC[C@@H](O)CN2CCC(C(O)(c3ccccc3)c3ccccc3)CC2)cc1	x	x	x	x	-13
Oc1c(Br)cc(Br)cc1/C=N/NC(=S)N[C@H]1CC2C=CC1C2 (some centres undefined)	120*	-11	-8	-6	45*
Cc1ccc2nc(-c3ccc(NC(=O)CSc4ccccc4)cc3)[nH]c2c1	5	0	-13	-4	-2
COC(=O)c1ccc(N)c2c(N)ccc(C(=O)OC)c12	x	0	x	5	-11
CC(C)C[C@H](NC1(C(=O)NC2CCCCC2)CCC1)C(=O)NCC(c1ccccc1)c1ccccc1	x	x	x	x	1
CCC(CC)c1nn2c(N)c(/C=C3\C(C)=Nc4ccccc43)c(=O)nc2s1	62*	16	41	3	-19
O=C(NC(c1ccc(Cl)cc1)c1cc(Cl)c2cccnc2c1O)c1cccnc1 (centres undefined)	113*	-7	84*	-1	14
O=C(Nc1nc(-c2ccccn2)cs1)Nc1ccc(F)cc1F	90*	-7	3	2	1
O=C(NNc1ccc(Cl)cc1)c1cccs1	-4	2	82*	-5	-1
CC(C)(C)c1cc[n+](C2=C([O-])c3ccccc3C(=O)/C2=N\S(=O)(=O)c2cccs2)cc1	56*	6	57	2	6
CCCCS(=O)(=O)N1C2=NC3=C(C(=O)N(CCOC)C3=O)C3N(C)c4ccccc4[C@]23C[C@H]1CO (some centres undefined)	x	x	x	x	9
COc1ccc(S(=O)(=O)n2nc(-c3cc(OC)c(OC)c(OC)c3)cc2N)cc1OC	x	6	x	-5	-5
C=CCOC(=O)C1=C(C)NC(SCC(=O)N(CC)CC)=C(C#N)C1c1ccccc1 (centres undefined)	4	-10	-1	7	-4
COc1cccc(/C=C2/Sc3ccc(C(=O)NC4CC4)cc3NC2=O)c1	x	-13	x	5	-7
COc1ccccc1CNC(=O)c1ccc(-c2ccccc2Cl)o1	52*	9	6	-2	-33
O=S(=O)(O)c1cc(O)c2cc(Nc3ccccc3)ccc2c1	x	-5	x	6	6
Cc1cc(C(C#N)c2ccccc2)n2ncnc2n1 (centres undefined)	5	-2	x	6	-3
Cc1cc(NC(=O)CC2CCCC2)n(-c2nc3ccccc3[nH]2)n1	51*	-2	-4	-3	-5
O=C(CSc1nnc(-c2ccco2)n1Cc1ccccc1)OC1CCCCC1	-2	9	97*	-2	-10
COc1ccc(/C=C/c2ccc3cccc(O)c3n2)c(OC)c1OC	105*	11	59	1	-6
Clc1cccc(N/N=C(\Cc2nc3ccccc3[nH]2)c2ccccc2)c1	91*	0	u	10	-2
O=C(NCCCc1ccccc1)[C@H](Cc1c[nH]c2ccccc12)NC1(C(=O)NCCc2c[nH]c3ccccc23)CCOCC1	x	x	x	x	-83
CCCCCc1ccc(-c2ccc(/C=C/C(=O)O)cc2)nc1	12	-7	81*	-6	6
Cc1cccc2[nH]c3c(N4CC=C(c5ccc(F)cc5)CC4)ncnc3c12	82*	8	10	1	16
COP(=O)(CC(=O)C(Cc1ccccc1)NC(=O)OC(C)(C)C)OC (centres undefined)	x	x	x	x	-2
COc1ccc(CCNC(=O)c2c(-c3ccccc3)noc2C)cc1OC	-2	-4	1	4	7
